Columns and labels:
[1] = organism: Cavia porcellus; test: (§1) Percent change for delaying effective refractory period (ERP) in guinea pig at 10e-5 M concentration; type: functional
Outline: (§2)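 Isolated atria, left atria preloaded 10 mN and paced at 1 s⁻¹ with square-wave pulses at twice-threshold voltage. ERP was measured by paired electrical stimulation after a 1 h Tyrode's equilibration with washouts every 15 min. Drug was added cumulatively at 15 min intervals, with final concentrations rising geometrically. ERP was read 10 min after each addition.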

[2] = organism: Cavia porcellus; test: Percent change of force of constriction measured in guinea pig at 10e-5 M concentration; type: functional
Outline: (§3)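 Left atria under 10 mN preload, driven at 1 s⁻¹ by square-wave pulses at twice-threshold voltage. Isometric contractions were recorded via a strain gauge after a 1 h Tyrode's equilibration. Cumulative drug additions were made every 15 min, with final concentrations rising geometrically. The inotropic effect was determined 10 min after each addition.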

[3] = organism: Cavia porcellus; test: Percent change in heart rate measured in guinea pig at 10e-5 M concentration; type: functional
Outline: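 Spontaneously beating right atria, with contractions recorded in parallel to give beating rate. Tissue equilibrated 1 h in Tyrode's, washed every 15 min. Drug was added to the bath cumulatively at 15 min intervals in geometrically increasing final concentrations. The chronotropic effect was read 10 min after each addition.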

[4] = organism: Cavia porcellus; test: Effective concentration for delaying effective refractory period (ERP) 10 ms in guinea pig; type: functional; outline: as §2
[5] = organism: Cavia porcellus; test: Effective concentration for delaying effective refractory period (ERP) 10 ms in guinea pig; N means No effect at 10E-5 M; type: functional; outline: as §2
[6] = organism: Cavia porcellus; test: as §1; type: functional, organism-based; outline: as §2
[7] = organism: Cavia porcellus; test: Percent change of force of constriction measured in guinea pig at 10e-5 M concentration; N means No effect.; type: functional; outline: as §3
[8] = organism: Cavia porcellus; test: Percent change for delaying effective refractory period (ERP) in guinea pig at 10e-5 M concentration; N means No effect.; type: functional; outline: as §2
[9] = organism: Cavia porcellus; test: Percent change of force of constriction measured in guinea pig at 10e-5 M concentration; Nf means No effect.; type: functional; outline: as §3
[10] = organism: Cavia porcellus; test: No effect was observed for ERP at 10x (10e-5) M concentration; N means No effect at 10E-5 M; type: functional; outline: as §2

SMILES | Delta ERP [1] [%] | Delta FC [2] [%] | Delta HR [3] [%] | C [4] [µM] | N [5] | N [6] | N [7] | N [8] | N [9] | N [10]
CN(CCc1ccc(NS(C)(=O)=O)cc1)C1CCCCC1 | 6.45 | 8.33 | -8 | 4.79 |  |  |  |  |  | 
COc1ccccc1CN(C)CCc1ccc(NS(C)(=O)=O)cc1 | 15.6 | 38.3 | -26.7 | 0.155 |  |  |  |  |  | 
CS(=O)(=O)Nc1ccc(CCN(CCOc2ccc(NS(C)(=O)=O)cc2)Cc2ccccc2)cc1 | 17.5 | 24.8 | -32 | 0.016 |  |  |  |  |  | 
CS(=O)(=O)Nc1ccc(CCN(CCOc2ccc(NS(C)(=O)=O)cc2)S(C)(=O)=O)cc1 |  | 16.7 | -18.8 |  | No effect at 10E-5 M | No effect at 10E-5 M |  |  |  | 
CS(=O)(=O)Nc1ccc(CCN(CCOc2ccc(NS(C)(=O)=O)cc2)C(=O)c2ccccc2)cc1 | 19 | 25 | -28.4 | 0.039 |  |  |  |  |  | 
CS(=O)(=O)Nc1ccc(CCN(Cc2ccccc2)Cc2ccccc2)cc1 | 16.1 |  | -25 | 0.27 |  |  | No effect |  |  | 
COc1ccc(CN(CCOc2ccc(NS(C)(=O)=O)cc2)CCc2ccc(NS(C)(=O)=O)cc2)cc1 | 12.1 | 14.3 | -25.8 | 0.21 |  |  |  |  |  | 
CN(CCOc1ccc(NS(C)(=O)=O)cc1)CCc1ccc(NS(C)(=O)=O)cc1 [DOFETILIDE] | 24 | 17.1 | -30 | 0.011 |  |  |  |  |  | 
Cc1ccc(CN(C)CCc2ccc(N(S(C)(=O)=O)S(C)(=O)=O)cc2)cc1 | 12.6 | -11.8 | -15.4 | 0.953 |  |  |  |  |  | 
CC(=O)N(CCOc1cccc2ccccc12)CCc1ccc(NS(C)(=O)=O)cc1 | 58.4 | -37.9 | -46.2 | 0.05 |  |  |  |  |  | 
COc1ccc(CN(CCc2ccc(NS(C)(=O)=O)cc2)C(C)=O)cc1 |  | 14.3 | -18.2 |  | No effect |  |  | No effect |  | 
CS(=O)(=O)Nc1ccc(CCN(CCOc2ccc(NS(C)(=O)=O)cc2)CCOc2ccc(NS(C)(=O)=O)cc2)cc1 | 13.5 | 20 | -26.7 | 0.383 |  |  |  |  |  | 
CS(=O)(=O)Nc1ccc(CCN(CCOc2cccc3ccccc23)C(=O)c2ccccc2)cc1 | 5.33 | 33.3 | -20 | 8.67 |  |  |  |  |  | 
CS(=O)(=O)Nc1ccc(CCNCCOc2ccc(NS(C)(=O)=O)cc2)cc1 [N-DESMETHYLDOFETILIDE] | 9.39 | 33.7 | -23.8 | 0.023 |  |  |  |  |  | 
CN(CCOc1cccc2ccccc12)CCc1ccc(NS(C)(=O)=O)cc1 | 20.2 | 20.3 | -28.5 | 0.293 |  |  |  |  |  | 
CN(CCOc1cccc2ccccc12)CCc1ccc(N(S(C)(=O)=O)S(C)(=O)=O)cc1 | 12 |  | -20.7 | 0.203 |  |  | No effect |  |  | 
CN(CCc1ccc(N(S(C)(=O)=O)S(C)(=O)=O)cc1)C1CCCCC1 | 6.24 |  | -8.36 | 4.39 |  |  |  |  | No effect | 
COc1ccc(CN(CCc2ccc(NS(C)(=O)=O)cc2)C(=O)c2ccccc2)cc1 | 6.33 | 33.3 | -3.7 | 6.18 |  |  |  |  |  | 

SMILES | Delta ERP [1] [%] | Delta FC [2] [%] | Delta HR [3] [%] | C [4] [µM] | N [5] | N [6] | N [7] | N [8] | N [9] | N [10]
CS(=O)(=O)Nc1ccc(CCN(CCOc2ccc(NS(C)(=O)=O)cc2)Cc2ccc(Cl)cc2)cc1 | 9.29 | 20 | -40.6 | 0.037 |  |  |  |  |  | 
CS(=O)(=O)N(c1ccc(CCN(CCOc2cccc3ccccc23)Cc2ccccc2)cc1)S(C)(=O)=O |  | 25 | -17.9 |  |  |  |  | No effect |  | No effect
COc1ccccc1CN(CCc1ccc(NS(C)(=O)=O)cc1)Cc1ccccc1 | 10.9 | -14.3 | -28.2 | 0.141 |  |  |  |  |  | 
C=CCN(CCOc1cccc2ccccc12)CCc1ccc(N(S(C)(=O)=O)S(C)(=O)=O)cc1 |  | 16.7 | -8.33 |  | No effect |  |  | No effect |  | 
CN(CCc1ccc(NS(C)(=O)=O)cc1)Cc1ccccc1 | 12.2 | 16.7 | -20 | 0.372 |  |  |  |  |  | 
C=CCN(CCOc1ccc(NS(C)(=O)=O)cc1)CCc1ccc(NS(C)(=O)=O)cc1 | 12.4 |  | -5.26 | 0.267 |  |  | No effect |  |  | 
C=CCN(CCOc1cccc2ccccc12)CCc1ccc(NS(C)(=O)=O)cc1 | 9.77 | 16.7 | -15.2 | 0.315 |  |  |  |  |  | 
CC(=O)N(CCOc1ccc(NS(C)(=O)=O)cc1)CCc1ccc(NS(C)(=O)=O)cc1 | 16.9 | 17.5 | -20.6 | 0.021 |  |  |  |  |  | 
CS(=O)(=O)Nc1ccc(CCN(Cc2ccccc2)Cc2ccc(Cl)cc2)cc1 | 14.5 | 25 | 16 | 1.05 |  |  |  |  |  | 
Cc1ccc(CN(CCc2ccc(N(S(C)(=O)=O)S(C)(=O)=O)cc2)Cc2ccccc2)cc1 | 5.71 | 25 | 16 | 0.62 |  |  |  |  |  | 
CN(CCc1ccc(NS(C)(=O)=O)cc1)Cc1ccc2c(c1)OCO2 | 6.16 | 17.2 | -15.3 | 0.89 |  |  |  |  |  | 
CN(CCc1ccc(NS(C)(=O)=O)cc1)Cc1ccc(Cl)cc1 | 7.06 | 8.33 | -14.5 | 2.24 |  |  |  |  |  | 
COc1ccc(CN(C)CCc2ccc(N(S(C)(=O)=O)S(C)(=O)=O)cc2)cc1 | 8.7 | 25 | -19.2 | 1.17 |  |  |  |  |  | 
CS(=O)(=O)Nc1ccc(CCN(CCOc2cccc3ccccc23)Cc2ccccc2)cc1 |  | 25 | -31.8 |  | No effect |  |  | No effect |  | 
COc1ccc(CN(CCc2ccc(N(S(C)(=O)=O)S(C)(=O)=O)cc2)Cc2ccccc2)cc1 | 9.09 | -20 | -27.3 | 0.79 |  |  |  |  |  | 
CS(=O)(=O)N(c1ccc(CCN(Cc2ccccc2)Cc2ccc3c(c2)OCO3)cc1)S(C)(=O)=O | 9.46 | -20 | -18.3 | 0.38 |  |  |  |  |  | 
CS(=O)(=O)N(c1ccc(CCN(Cc2ccccc2)Cc2ccccc2)cc1)S(C)(=O)=O | 9.56 |  | -16 | 0.653 |  |  | No effect |  |  | 
COc1ccc(CN(CCc2ccc(NS(C)(=O)=O)cc2)Cc2ccc(Cl)cc2)cc1 | 19.3 | 15 | -9.09 | 0.068 |  |  |  |  |  | 
